The test system of experiment [1] is Rattus norvegicus. Kind of experiment: Evaluated for number of rats ovulating in an in vivo anti-ovulatory assay at dose(25 microg); 3/4. The experiment is classed as functional, organism-based.
Experiment [2] deals with Rattus norvegicus. Kind of experiment: Evaluated for number of rats ovulating in an in vivo anti-ovulatory assay at dose(50 microg); 0/6. It is filed as functional, organism-based.
The test system of experiment [3] is Rattus norvegicus. Kind of experiment: Evaluated for number of rats ovulating in an in vivo anti-ovulatory assay at dose (250 microg); 5/9. It is filed as functional, organism-based.
Experiment [4] deals with Rattus norvegicus. Briefly: Evaluated for number of rats ovulating in an in vivo anti-ovulatory assay at dose (500 microg); 4/8. The experiment is classed as functional, organism-based.
Experiment [5] relates to Rattus norvegicus. Kind of experiment: Evaluated for number of rats ovulating in an in vivo anti-ovulatory assay at dose (25 microg); 5/6. It is filed as functional, organism-based.
Experiment [6] deals with Rattus norvegicus. Kind of experiment: Evaluated for number of rats ovulating in an in vivo anti-ovulatory assay at dose (100 microg); 6/11. It is filed as functional, organism-based.
Experiment [7] has as its system Rattus norvegicus. Kind of experiment: Evaluated for number of rats ovulating in an in vivo anti-ovulatory assay at dose (500 microg); 7/8. It is filed as functional, organism-based.
Experiment [8] relates to Rattus norvegicus. Kind of experiment: Evaluated for number of rats ovulating in an in vivo anti-ovulatory assay at dose (250 microg); 0/6. It is filed as functional, organism-based.
Experiment [9] concerns Rattus norvegicus. Briefly: Evaluated for number of rats ovulating in an in vivo anti-ovulatory assay at dose (100 microg); 2/9. It is filed as functional, organism-based.
The subject of experiment [10] is Rattus norvegicus. Kind of experiment: Evaluated for number of rats ovulating in an in vivo anti-ovulatory assay at dose (500 microg); 8/8. It is filed as functional, organism-based.
Experiment [11] concerns the target T1, Gonadotropin-releasing hormone receptor (Rattus norvegicus, UniProt P30969).
T1 sequence (P30969 whole entry): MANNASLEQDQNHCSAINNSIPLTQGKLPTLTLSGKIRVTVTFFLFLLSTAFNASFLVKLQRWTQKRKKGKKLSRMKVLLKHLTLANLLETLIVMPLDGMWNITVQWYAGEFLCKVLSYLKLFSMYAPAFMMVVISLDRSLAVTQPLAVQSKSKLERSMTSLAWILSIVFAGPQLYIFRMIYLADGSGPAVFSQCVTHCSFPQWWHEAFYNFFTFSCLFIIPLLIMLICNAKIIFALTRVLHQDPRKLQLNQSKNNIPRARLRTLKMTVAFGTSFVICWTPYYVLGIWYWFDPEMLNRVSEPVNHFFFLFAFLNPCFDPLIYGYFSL
Kind of experiment: Competitive radioligand binding assay for rat Gonadotropin-releasing hormone receptor cells stably transfected in human HEK293. The gist of the method: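 Membranes from HEK-293 cells stably expressing rat GnRH receptor (5% sucrose homogenate; nuclei removed at 3000g, membranes pelleted at 20000g, 4 °C), 7 µg protein in 10 mM Hepes pH 7.5, 150 mM NaCl, 0.1% BSA. Competitor at varying concentrations vs des-Gly10-[125I-Tyr5,DAla6,NMeLeu7,Pro9-NHEt]GnRH (~100 000 cpm), 90 min; PEI-coated GF/C filtration, PBS wash, γ counting. Ki by nonlinear least-squares fit; ≥3 independent experiments, mean ± SEM.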

The test system of experiment [12] is Rattus norvegicus. Briefly: Evaluated for number of rats ovulating in an in vivo anti-ovulatory assay at dose (1000 microg); 3/8. It is filed as functional, organism-based.
The subject of experiment [13] is Rattus norvegicus. Kind of experiment: Evaluated for number of rats ovulating in an in vivo anti-ovulatory assay at dose (25 microg); 0/6. It is filed as functional, organism-based.
In experiment [14] the test system is Rattus norvegicus. Briefly: Evaluated for number of rats ovulating in an in vivo anti-ovulatory assay at dose (10 microg); 10/10. It is filed as functional, organism-based.
Experiment [15] concerns Rattus norvegicus. Kind of experiment: Evaluated for number of rats ovulating in an in vivo anti-ovulatory assay at dose(1000 microg); 7/8. It is filed as functional, organism-based.
In experiment [16] the test system is Rattus norvegicus. Briefly: Evaluated for number of rats ovulating in an in vivo anti-ovulatory assay at dose(100 microg); 0/5. The experiment is classed as functional, organism-based.
In experiment [17] the test system is Rattus norvegicus. Briefly: Evaluated for number of rats ovulating in an in vivo anti-ovulatory assay at dose(50 microg); 1/4. It is filed as functional, organism-based.

Each structure is given as a SMILES string. The source made the active and inactive calls. No cut-off for these calls is given here.

In the case of `CC(=O)N[C@H]1CC(=O)NCCC(=O)N[C@@H](C(=O)N[C@@H](CO)C(=O)N[C@@H](Cc2ccc(O)cc2)C(=O)N[C@H](Cc2ccc3ccccc3c2)C(=O)N[C@H](CC(C)C)C(=O)N[C@@H](CCCN=C(N)N)C(=O)N2CCC[C@H]2C(=O)N[C@H](C)C(N)=O)CNC(=O)[C@@H](Cc2ccc(Cl)cc2)NC1=O`, the outcome with Rattus norvegicus [1] was inactive. Also, the outcome with Rattus norvegicus [2] was Active.
With `CC(=O)N[C@H]1CC(=O)N[C@H](C)C(=O)N[C@@H](C(=O)N[C@@H](CO)C(=O)N[C@@H](Cc2ccc(O)cc2)C(=O)N[C@H](Cc2ccc3ccccc3c2)C(=O)N[C@H](CC(C)C)C(=O)N[C@@H](CCCN=C(N)N)C(=O)N2CCC[C@H]2C(=O)N[C@H](C)C(N)=O)CCCNC(=O)[C@@H](Cc2ccc(Cl)cc2)NC1=O`, the Activity entry in the experiment with Rattus norvegicus [3] and with Rattus norvegicus [4] was “Weak activity” throughout.
In the case of `CC(=O)N[C@H]1CC(=O)NCCCC(=O)N[C@@H](C(=O)N[C@@H](CO)C(=O)N[C@@H](Cc2ccc(O)cc2)C(=O)N[C@H](Cc2ccc3ccccc3c2)C(=O)N[C@H](CC(C)C)C(=O)N[C@@H](CCCN=C(N)N)C(=O)N2CCC[C@H]2C(=O)N[C@H](C)C(N)=O)CNC(=O)[C@@H](Cc2ccc(Cl)cc2)NC1=O`, in the experiment on Rattus norvegicus [5], the outcome was inactive. In addition, the Activity result with Rattus norvegicus [6] was “Weak activity”.
On to `CC(=O)N[C@H]1CC(=O)N[C@@H](C)C(=O)N[C@@H](C(=O)N[C@@H](CO)C(=O)N[C@@H](Cc2ccc(O)cc2)C(=O)N[C@H](CCCN=C(N)N)C(=O)N[C@H](CC(C)C)C(=O)N[C@@H](CCCN=C(N)N)C(=O)N2CCC[C@H]2C(=O)N[C@H](C)C(N)=O)CCCNC(=O)[C@@H](Cc2ccc(Cl)cc2)NC1=O`, for which, in the experiment on Rattus norvegicus [7], the outcome was inactive.
On to `CC(=O)N[C@H]1CC(=O)N[C@@H](C)C(=O)N[C@@H](C(=O)N[C@@H](CO)C(=O)N[C@@H](Cc2ccc(O)cc2)C(=O)N[C@H](Cc2ccc3ccccc3c2)C(=O)N[C@H](CC(C)C)C(=O)N[C@@H](CCCN=C(N)N)C(=O)N2CCC[C@H]2C(=O)N[C@H](C)C(N)=O)CCCNC(=O)[C@@H](Cc2ccc(Cl)cc2)NC1=O`, for which the outcome with Rattus norvegicus [8] was Active. In addition, the Activity result with Rattus norvegicus [9] is “Weak activity”.
Turning to `CC(=O)N[C@H]1CCC(=O)N[C@@H](C(=O)N[C@@H](CO)C(=O)N[C@@H](Cc2ccc(O)cc2)C(=O)N[C@H](CCCN=C(N)N)C(=O)N[C@H](CC(C)C)C(=O)N[C@@H](CCCN=C(N)N)C(=O)N2CCC[C@H]2C(=O)N[C@H](C)C(N)=O)CCCCNC(=O)[C@@H](Cc2ccc(Cl)cc2)NC1=O`, in the experiment on Rattus norvegicus [10], the result was inactive.
Take `CC(=O)NC1CCCNC(=O)CCNC(=O)C[C@@H](C(=O)N[C@@H](CO)C(=O)N[C@@H](Cc2ccc(O)cc2)C(=O)N[C@H](Cc2ccc3ccccc3c2)C(=O)N[C@H](CC(C)C)C(=O)NC(CCCN=C(N)N)C(=O)N2CCC[C@H]2C(=O)N[C@H](C)C(N)=O)NC(=O)[C@@H](Cc2ccc(Cl)cc2)NC1=O` (stereo in doubt): in experiment [11], the affinity corresponds to a Ki of 2.2 nM. Besides, in the experiment on Rattus norvegicus [12], the Activity result was “Weak activity”.
In the case of `CC(=O)N[C@H]1CC(=O)NCC(=O)N[C@@H](C(=O)N[C@@H](CO)C(=O)N[C@@H](Cc2ccc(O)cc2)C(=O)N[C@H](Cc2ccc3ccccc3c2)C(=O)N[C@H](CC(C)C)C(=O)N[C@@H](CCCN=C(N)N)C(=O)N2CCC[C@H]2C(=O)N[C@H](C)C(N)=O)CCCNC(=O)[C@@H](Cc2ccc(Cl)cc2)NC1=O`, the outcome with Rattus norvegicus [13] was Active. The result with Rattus norvegicus [14] was inactive.
As to `CC(=O)N[C@H]1CC(=O)N[C@H](C(=O)N[C@@H](CO)C(=O)N[C@@H](Cc2ccc(O)cc2)C(=O)N[C@H](Cc2ccc3ccccc3c2)C(=O)N[C@H](CC(C)C)C(=O)N[C@@H](CCCN=C(N)N)C(=O)N2CCC[C@H]2C(=O)N[C@H](C)C(N)=O)CNC(=O)[C@@H](Cc2ccc(Cl)cc2)NC1=O`, in the experiment on Rattus norvegicus [15], the result was inactive.
In the case of `CC(=O)N[C@H]1CCC(=O)N[C@@H](C(=O)N[C@@H](CO)C(=O)N[C@@H](Cc2ccc(O)cc2)C(=O)N[C@H](Cc2ccc3ccccc3c2)C(=O)N[C@H](CC(C)C)C(=O)N[C@@H](CCCN=C(N)N)C(=O)N2CCC[C@H]2C(=O)N[C@H](C)C(N)=O)CCCCNC(=O)[C@@H](Cc2ccc(Cl)cc2)NC1=O`, the result with Rattus norvegicus [16] and in the experiment on Rattus norvegicus [17] was Active.

For the origin of these results see ChEMBL document CHEMBL1132958, “Design of monocyclic (1-3) and dicyclic (1-3/4-10) gonadotropin releasing hormone (GnRH) antagonists” (J Med Chem, 2000).
